The source made the active and inactive calls. The rule behind the calls is not given here.
Tests used:
[1] = Toxicity in ICR mouse assessed mouse mortality at 5000 mg/kg, po administered as single dose via gavage treated on day 1 and measured daily up to 14 days; type: organism-based; conditions: in vivo, 336 h
Procedure, shortened: (§1)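 Mice of both sexes, 7 weeks old, were randomized and given one oral gavage dose on day 1. Dose levels were 500, 1000, 2000, 3000, 4000 or 5000 mg/kg, or 2000, 4000 and 5000 mg/kg, with n = 10 per group. Behaviour, health and mortality were checked daily for 14 days, and total deaths were counted on day 14. LD50 was calculated with 95% confidence limits.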

Platelet [2] = assay: Antiplatelet activity in platelet rich plasma (unknown origin) assessed as inhibition of ADP-induced platelet aggregation at 4 mM relative to control; type: functional
3T3-L1 [3] = assay: Induction of superoxide dismutase level in TNF-alpha-induced insulin resistant mouse 3T3L1 cells at 10 uM after 48 hrs; type: functional, cell-based
Procedure, shortened: (§2)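 3T3-L1 preadipocytes were differentiated, and mature adipocytes made insulin resistant with TNF-α (4 ng/mL) daily for 4 days. Cells were then treated in triplicate for 48 h, with or without 20 μM C-PTIO. Lysate GSH, SOD and MDA were measured with kits. Three experiments, mean ± SD.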

3T3-L1 [4] = assay: Inhibition of MDA level in TNF-alpha-induced insulin resistant mouse 3T3L1 cells 10 uM after 48 hrs; type: functional, cell-based; procedure, shortened: as §2
Platelet [5] = assay: Antiplatelet activity in platelet rich plasma (unknown origin) assessed as inhibition of arachidonic acid-induced platelet aggregation at 2 mM relative to control; type: functional
[6] = Toxicity in ICR mouse assessed mouse mortality at 500 mg/kg, po administered as single dose via gavage treated on day 1 and measured daily up to 14 days; type: organism-based; conditions: in vivo, 336 h; procedure, shortened: as §1
[7] = Metabolic stability in Sprague-Dawley rat plasma after 24 hrs by HPLC analysis
3T3-L1 [8] = assay: Inhibition of ROS production in TNF-alpha-induced insulin resistant mouse 3T3L1 cells at 10 uM after 48 hrs in presence of nitric oxide scavenger C-PTIO by DCFH-DA dye-based fluorescence assay; type: functional, cell-based
[9] = Metabolic stability in simulated gastric fluid at pH 1.5 measured immediately after compound addition by HPLC analysis; type: ADME; conditions: read-out: Stability
Procedure, shortened: (§3)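 Gastric fluid was 1% pepsin in water, pH 1.5. Intestinal fluid was 1% trypsin with 0.68% KH2PO4, pH 6.8. Compound (100 mM DMSO stock) was diluted 1:1000 into each, in triplicate. Incubation was at 37 °C for 0, 2, 4, 6, 16 or 24 h. Acetonitrile (3 volumes) stopped it, then HPLC at 254 nm.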

[10] = Metabolic stability in simulated intestinal fluid at pH 6.8 measured immediately after compound addition by HPLC analysis; type: ADME; conditions: read-out: Stability; procedure, shortened: as §3
3T3-L1 [11] = assay: Induction of superoxide dismutase level in TNF-alpha-induced insulin resistant mouse 3T3L1 cells at 3 to 10 uM after 48 hrs; type: functional, cell-based; procedure, shortened: as §2
Platelet [12] = assay: Antiplatelet activity in platelet rich plasma (unknown origin) assessed as inhibition of ADP-induced platelet aggregation at 1.6 mM relative to control; type: functional
[13] = Metabolic stability in simulated intestinal fluid at pH 6.8 measured after 6 hrs by HPLC analysis; type: ADME; conditions: read-out: Stability; procedure, shortened: as §3
[14] = Metabolic stability in simulated intestinal fluid at pH 6.8 measured after 16 hrs by HPLC analysis; type: ADME; conditions: read-out: Stability; procedure, shortened: as §3
3T3-L1 [15] = assay: Induction of nitric oxide production in TNF-alpha-induced insulin resistant mouse 3T3L1 cells at 3 to 10 uM after 0.5 to 6 hrs by DAF-FM-2DA dye based fluorescence assay; type: functional, cell-based
Procedure, shortened: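 Insulin-resistant 3T3-L1 adipocytes (TNF-α 4 ng/mL, 4 days) were treated for varying times, with or without 20 μM C-PTIO. Vehicle was DMSO 0.1% or NaOH 10 μM. Cells were washed in KRP, loaded with 10 μM DAF-FM-2DA in pH 7.4 PBS at 37 °C for 30 min, and read at Ex/Em 485/515 nm. Three experiments.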

[16] = Drug metabolism in Sprague-Dawley rat plasma after 0.5 hrs by HPLC analysis; type: ADME, cell-free; conditions: read-out: Drug metabolism
Procedure, shortened: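 100 mM DMSO stock was diluted 1:1000 into SD rat plasma, in triplicate. Incubated with shaking at 37 °C for 0–24 h, then stopped with three volumes of acetonitrile and centrifuged.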

[17] = Metabolic stability in simulated gastric fluid at pH 1.5 measured after 4 hrs by HPLC analysis; type: ADME; conditions: read-out: Stability; procedure, shortened: as §3
Platelet [18] = assay: Antiplatelet activity in platelet rich plasma (unknown origin) assessed as inhibition of arachidonic acid-induced platelet aggregation at 0.1 mM relative to control; type: functional
[19] = Toxicity in spontaneous db/db BKS.Cg-Dock7m +/+ Leprdb/J mouse assessed as reduction in serum hematocrit value at 13.5 to 27 umol/kg, po administered as daily dose via gavage treated for 18 days; type: organism-based; conditions: in vivo, 432 h
[20] = Metabolic stability in simulated gastric fluid at pH 1.5 measured after 16 hrs by HPLC analysis; type: ADME; conditions: read-out: Stability; procedure, shortened: as §3
[21] = Metabolic stability in simulated intestinal fluid at pH 6.8 measured after 2 hrs by HPLC analysis; type: ADME; conditions: read-out: Stability; procedure, shortened: as §3
[22] = Metabolic stability in simulated gastric fluid at pH 1.5 measured after 6 hrs by HPLC analysis; type: ADME; conditions: read-out: Stability; procedure, shortened: as §3
Platelet [23] = assay: Antiplatelet activity in platelet rich plasma (unknown origin) assessed as inhibition of arachidonic acid-induced platelet aggregation at 0.05 mM relative to control; type: functional
Platelet [24] = assay: Antiplatelet activity in platelet rich plasma (unknown origin) assessed as inhibition of ADP-induced platelet aggregation at 0.2 mM relative to control; type: functional
Mus musculus = assay: Cardioprotective activity in db/db BKS.Cg-Dock7m +/+ Leprdb/J mouse assessed as decrease in serum TNF-alpha level at 27 umol/kg, po administered as daily dose via gavage treated for 18 days by ELISA; type: functional, organism-based
Procedure, shortened: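 db/db mice were gavaged daily for 18 days in 0.5% CMC-Na, with vehicle-treated model and C57BL/6 control groups. Tail vein blood was collected and serum TNF-α and cTnI measured by commercial ELISA kits. Six individual experiments, mean ± SD, one-way ANOVA.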

[25] = Metabolic stability in simulated gastric fluid at pH 1.5 measured after 24 hrs by HPLC analysis; type: ADME; conditions: read-out: Stability; procedure, shortened: as §3
[26] = Metabolic stability in human liver microsomes after 6 hrs in presence of NADPH by HPLC analysis; type: ADME, Microsome; conditions: read-out: Stability
Procedure, shortened: (§4)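 Compound (100 mM DMSO stock) was added in triplicate to 0.1 M phosphate buffer pH 7.4 with 3.3 mM MgCl2 and human liver microsomes, then preincubated 5 min at 37 °C. NADPH (1.3 mM stock) was added and incubation continued 0, 0.5, 1, 2 or 6 h. Acetonitrile quench, then HPLC at 254 nm.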

3T3-L1 [27] = assay: Inhibition of ROS production in TNF-alpha-induced insulin resistant mouse 3T3L1 cells at 3 to 10 uM after 48 hrs in presence of nitric oxide scavenger C-PTIO by DCFH-DA dye-based fluorescence assay; type: functional, cell-based
[28] = Metabolic stability in human liver microsomes measured immediately after compound addition in presence of NADPH by HPLC analysis; type: ADME, Microsome; conditions: read-out: Stability; procedure, shortened: as §4

**Q.** For `CN(CCOc1ccc(CC2SC(=O)NC2=O)cc1)c1ccccn1` (centres undefined) [ROSIGLITAZONE], which Activity [1] is on record?
**A.** The Activity was “Toxic”.

**Q.** And the inhibition at 4000 µM (Platelet [2])?
**A.** The inhibition at 4000 µM was 43.1%.

**Q.** What about the Activity (3T3-L1 [3]) of the same molecule?
**A.** The Activity was “Active”.

**Q.** What about the inhibition (3T3-L1 [4]) of the same molecule?
**A.** The inhibition was “Active”.

**Q.** And the inhibition at 2000 µM (Platelet [5])?
**A.** Its inhibition at 2000 µM is 28%.

**Q.** And the Activity [6]?
**A.** Its Activity is “Non-Toxic”.

**Q.** And the Stability [7]?
**A.** The Stability was 39%.

**Q.** And the inhibition (3T3-L1 [8])?
**A.** Its inhibition is “inactive”.

**Q.** With `CCN(CC)/[N+]([O-])=N/OCOC(=O)/C=C/c1ccc(OC(=O)OCN2C(=O)SC(Cc3ccc(OCCN(C)c4ccccn4)cc3)C2=O)c(OC)c1` (centres undefined) as the molecule, how does the remaining at 0 h [9] read?
**A.** The remaining at 0 h was 100%.

**Q.** What about the remaining at 0 h [10] of the same molecule?
**A.** Its remaining at 0 h is 100%.

**Q.** And the Activity (3T3-L1 [11])?
**A.** The Activity was “Active”.

**Q.** What about the inhibition at 1600 µM (Platelet [12]) of the same molecule?
**A.** Its inhibition at 1600 µM is 47%.

**Q.** What about the remaining at 6 h [13] of the same molecule?
**A.** The remaining at 6 h was 87.6%.

**Q.** What about the remaining at 16 h [14] of the same molecule?
**A.** Its remaining at 16 h is 85.8%.

**Q.** And the Activity (3T3-L1 [15])?
**A.** The Activity was “Active”.

**Q.** And the metabolised at 0.5 h [16]?
**A.** Its metabolised at 0.5 h is 23%.

**Q.** What about the remaining at 4 h [17] of the same molecule?
**A.** The remaining at 4 h was 97%.

**Q.** What about the inhibition at 100 µM (Platelet [18]) of the same molecule?
**A.** Its inhibition at 100 µM is 21.6%.

**Q.** And the Activity [19]?
**A.** Its Activity is “Non-Toxic”.

**Q.** And the remaining at 16 h [20]?
**A.** Its remaining at 16 h is 86.6%.

**Q.** And the remaining at 2 h [21]?
**A.** Its remaining at 2 h is 97.7%.

**Q.** And the remaining at 6 h [22]?
**A.** Its remaining at 6 h is 93.6%.

**Q.** What about the inhibition at 50 µM (Platelet [23]) of the same molecule?
**A.** Its inhibition at 50 µM is 9.2%.

**Q.** And the inhibition at 200 µM (Platelet [24])?
**A.** The inhibition at 200 µM was 9.9%.

**Q.** And the Activity (Mus musculus)?
**A.** Its Activity is “Active”.

**Q.** What about the remaining at 24 h [25] of the same molecule?
**A.** Its remaining at 24 h is 82.6%.

**Q.** And the remaining at 6 h [26]?
**A.** The remaining at 6 h was 82%.

**Q.** And the inhibition (3T3-L1 [27])?
**A.** Its inhibition is “inactive”.

**Q.** And the remaining at 0 h [28]?
**A.** The remaining at 0 h was 100%.
